The term IC50 denotes the concentration at which inhibition is half-maximal.

Among the data in ChEMBL document CHEMBL1151733, “Pirinixic acid derivatives as novel dual inhibitors of microsomal prostaglandin E2 synthase-1 and 5-lipoxygenase” (J Med Chem, 2008) are Activity and IC50 values, retold here.

Assay [1] deals with T1, Polyunsaturated fatty acid 5-lipoxygenase (Homo sapiens) (UniProt P09917).
T1 sequence (whole entry): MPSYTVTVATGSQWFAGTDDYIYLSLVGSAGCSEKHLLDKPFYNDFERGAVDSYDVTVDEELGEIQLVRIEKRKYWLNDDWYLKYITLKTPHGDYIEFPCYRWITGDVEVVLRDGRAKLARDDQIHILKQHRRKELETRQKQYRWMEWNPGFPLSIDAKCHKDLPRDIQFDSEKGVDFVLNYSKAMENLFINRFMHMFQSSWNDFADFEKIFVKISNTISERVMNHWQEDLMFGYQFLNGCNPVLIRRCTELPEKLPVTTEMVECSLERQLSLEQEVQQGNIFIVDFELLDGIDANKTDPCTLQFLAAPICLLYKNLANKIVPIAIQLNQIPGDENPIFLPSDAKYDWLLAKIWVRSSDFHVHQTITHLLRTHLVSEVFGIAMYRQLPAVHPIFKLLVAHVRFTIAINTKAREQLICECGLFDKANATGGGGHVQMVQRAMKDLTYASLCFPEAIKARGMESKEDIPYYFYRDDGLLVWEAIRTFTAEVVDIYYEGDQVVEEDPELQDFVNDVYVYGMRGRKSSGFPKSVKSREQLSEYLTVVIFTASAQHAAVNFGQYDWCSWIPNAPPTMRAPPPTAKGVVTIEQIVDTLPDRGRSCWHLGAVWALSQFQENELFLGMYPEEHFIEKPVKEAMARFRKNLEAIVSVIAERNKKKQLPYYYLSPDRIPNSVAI
In words: Inhibition of 5-LO in human PMNL cells at 10 uM relative to control. The assay is classed as cell-based. Details: scale not given: the % may be the effect or the level left. Put shortly:
(§1)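 Freshly isolated human PMNL from leukocyte concentrates of healthy donors, 5 × 10⁶ cells/mL in PBS pH 7.4 with 1 mg/mL glucose and 1 mM CaCl₂. Preincubated with compound 15 min at RT, then stimulated with 2.5 µM A23187 plus 20 µM AA for 10 min at 37 °C. Stopped with methanol; LTB₄, its all-trans isomers and 5-H(P)ETE quantified by HPLC with PGB₁ internal standard.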

In assay [2] the target is T2, Prostaglandin G/H synthase 1 (Ovis aries, UniProt P05979).
T2 sequence (P05979 whole entry): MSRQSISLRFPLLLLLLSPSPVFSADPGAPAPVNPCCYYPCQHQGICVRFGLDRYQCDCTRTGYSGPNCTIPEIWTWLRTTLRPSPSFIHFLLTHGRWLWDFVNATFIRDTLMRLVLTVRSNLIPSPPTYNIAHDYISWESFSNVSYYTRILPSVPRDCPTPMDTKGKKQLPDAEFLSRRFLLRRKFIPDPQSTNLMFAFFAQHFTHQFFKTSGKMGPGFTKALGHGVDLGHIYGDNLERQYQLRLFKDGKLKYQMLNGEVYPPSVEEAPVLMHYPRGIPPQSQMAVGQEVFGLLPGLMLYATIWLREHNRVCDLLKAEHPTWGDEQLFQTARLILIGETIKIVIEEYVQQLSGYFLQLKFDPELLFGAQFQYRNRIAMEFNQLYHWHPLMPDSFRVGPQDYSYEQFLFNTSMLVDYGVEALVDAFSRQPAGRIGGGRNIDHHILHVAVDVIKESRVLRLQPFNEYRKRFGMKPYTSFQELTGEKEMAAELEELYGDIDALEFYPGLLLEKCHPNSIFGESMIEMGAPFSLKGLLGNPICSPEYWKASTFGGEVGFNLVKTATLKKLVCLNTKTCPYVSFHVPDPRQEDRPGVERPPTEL
In words: Inhibition of ovine COX1. The gist of the method: (§2)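 Ovine COX-1 (50 units) or human recombinant COX-2 (20 units) in 100 mM Tris pH 8 with 5 mM glutathione, 5 µM hemoglobin and 100 µM EDTA. Compound preincubation 5 min at 4 °C, then prewarming 60 s at 37 °C. AA added at 5 µM for COX-1 or 2 µM for COX-2, reacted 5 min at 37 °C. 12-HHT extracted and quantified by HPLC. Mean ± SE, n = 3.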

Assay [3] concerns the target T3, Prostaglandin G/H synthase 2 (Homo sapiens, UniProt P35354).
T3 sequence (P35354 whole entry): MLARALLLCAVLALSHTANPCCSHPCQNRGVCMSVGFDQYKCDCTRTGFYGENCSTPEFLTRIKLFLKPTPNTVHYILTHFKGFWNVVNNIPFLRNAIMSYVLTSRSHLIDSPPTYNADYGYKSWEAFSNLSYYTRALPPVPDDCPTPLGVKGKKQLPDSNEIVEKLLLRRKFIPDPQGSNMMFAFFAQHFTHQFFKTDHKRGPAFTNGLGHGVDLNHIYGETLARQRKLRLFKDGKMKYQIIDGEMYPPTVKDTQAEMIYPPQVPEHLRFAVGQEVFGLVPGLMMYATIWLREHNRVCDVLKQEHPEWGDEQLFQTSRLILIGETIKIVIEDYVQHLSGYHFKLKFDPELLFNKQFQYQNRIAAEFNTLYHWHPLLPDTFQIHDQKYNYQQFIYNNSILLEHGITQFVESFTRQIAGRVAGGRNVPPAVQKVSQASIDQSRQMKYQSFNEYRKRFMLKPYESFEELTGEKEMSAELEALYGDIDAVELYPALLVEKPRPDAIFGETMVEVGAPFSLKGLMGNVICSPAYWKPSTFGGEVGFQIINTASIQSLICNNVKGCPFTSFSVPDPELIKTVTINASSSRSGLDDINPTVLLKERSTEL
As to the kind of experiment: Inhibition of human recombinant COX2. Put shortly: as §2

Assay [4] has as its target T4, Prostaglandin E synthase (Homo sapiens) (UniProt O14684).
T4 sequence (whole entry): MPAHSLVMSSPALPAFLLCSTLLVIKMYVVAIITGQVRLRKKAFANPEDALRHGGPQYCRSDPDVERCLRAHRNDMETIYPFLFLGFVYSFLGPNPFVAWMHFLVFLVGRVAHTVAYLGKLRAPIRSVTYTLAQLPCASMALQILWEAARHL
In words: Inhibition of PGES1 in human A549 cell microsome assessed as PGE2 formation at 10 uM by cell-free assay relative to control. Also on record: scale not given: the % may be the effect or the level left. Put shortly:
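Microsomes from A549 cells grown with IL-1β (1 ng/mL, 72 h), diluted in 0.1 M potassium phosphate pH 7.4 with 2.5 mM glutathione. Compound or DMSO added 15 min before PGH₂ (20 µM final). Reaction ran 1 min at 4 °C and was stopped with FeCl₂/citric acid. PGE₂ isolated by C18 SPE, then RP-HPLC with UV at 195 nm against 11β-PGE₂ internal standard.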

Assay [5] concerns the target T5, Prostaglandin G/H synthase 2 (Homo sapiens) (UniProt P35354).
T5 sequence (whole entry): T3 sequence (P35354 whole entry)
As to the kind of experiment: Inhibition of human recombinant COX2 assessed as remaining activity at 10 uM relative to control. The gist of the method:
as §2

Assay [6] concerns the target T6, Prostaglandin G/H synthase 1 (Ovis aries) (UniProt P05979).
T6 sequence (whole entry): T2 sequence (P05979 whole entry)
In words: Inhibition of ovine COX1 assessed as remaining activity at 10 uM relative to control. The gist of the method:
as §2

For assay [7], the target named is T7, Polyunsaturated fatty acid 5-lipoxygenase (Homo sapiens, UniProt P09917).
T7 sequence (P09917 whole entry): T1 sequence (whole entry)
In words: Inhibition of 5-LO in PMNL cells. In kind it is cell-based. The gist of the method:
as §1

The target of assay [8] is T7, Polyunsaturated fatty acid 5-lipoxygenase. As to the kind of experiment: Inhibition of human recombinant 5-LO expressed in Escherichia coli by cell-free assay. Put shortly:
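Human 5-LO expressed in E. coli MV1190 (pT3-5LO) at 27 °C, partially purified from the 100000g lysate supernatant. Held in PBS pH 7.4 with 1 mM EDTA and 1 mM ATP with compound for 10 min at 4 °C, warmed 30 s at 37 °C, then started with 2 mM CaCl₂ plus 20 µM AA. After 10 min at 37 °C, stopped with cold methanol; products measured by HPLC.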

Calls of active or inactive are those of the source. No cut-off for these calls is given here.

`CCCCCCC(Sc1nc(Cl)cc(NCCc2ccccc2)n1)C(=O)O` (stereo not given): the Activity in assay [1] came out at 16.1%; in assay [4], 70%. Besides, the IC50 in assay [2] and in assay [3] was over 10 µM each time.
On to `O=C(O)CSc1nc(OCCc2ccccc2)cc(OCCc2ccccc2)n1`, for which the Activity was 40.6% in assay [1] and 66.4% in assay [4]. Moreover, the IC50 in assay [2] and in assay [3] was over 10 µM in each case.
As to `CCCCCCC(Sc1nc(Cl)cc(Nc2ccc(-c3ccc(C#N)cc3)cc2)n1)C(=O)O` (stereo not given), the Activity in assay [5] worked out at 61.2%; in assay [1], 2.7%; in assay [6] it was 66%; in assay [4] it was 26.1%. In addition, the IC50 is over 10 µM in assay [2], 0.4 µM in assay [7], over 10 µM in assay [3] and 1.5 µM in assay [8].
As for `CCCCCCCCC(Sc1nc(Cl)cc(Nc2cccc(C)c2C)n1)C(=O)O` (stereo not given), the Activity in assay [1] amounted to 7%; in assay [4], 29.8%. Further, the IC50 in assay [2] and in assay [3] was over 10 µM throughout.
On to `CCCCCCC(Sc1nc(Cl)cc(Nc2cc(OCC(F)(F)F)cc(OCC(F)(F)F)c2)n1)C(=O)O` (stereo not given), for which the results for the Activity in assay [5], in assay [1] and in assay [6] were 70.4%, 8% and 40%, respectively. Also, the IC50 was 1.5 µM in assay [7] and 3 µM in assay [8].
As to `CCCCCC[C@@H](Sc1nc(Cl)cc(Nc2ccc(-c3ccc(C#N)cc3)cc2)n1)C(=O)O`, the results for the Activity in assay [1] and in assay [4] were 2.8% and 36.8%, respectively. In addition, the IC50 was over 10 µM in assay [2], over 10 µM in assay [3] and 0.8 µM in assay [8].
Take `CCCCCCC(Sc1nc(Cl)cc(Oc2ccc3ncccc3c2)n1)C(=O)O` (stereo not given): the IC50 in assay [2] and in assay [3] was over 10 µM throughout. The Activity in assay [4] came to 67.4%.
In the case of `Cc1cccc(Nc2cc(Cl)nc(SC(C(=O)O)c3cccc4ccccc34)n2)c1C` (stereo not given), the Activity was 32.5% in assay [5], 16.8% in assay [1] and 42.2% in assay [6]. The compound further came in with an IC50 in assay [7] of 5 µM.
`CC(=O)N(O)C/C=C/c1cccc(Oc2ccccc2)c1`: the IC50 in assay [2] and in assay [3] was over 10 µM throughout. Further, the result in assay [4] was inactive.
As to `CCCCCCC(Sc1nc(Cl)cc(Nc2ccc3ncccc3c2)n1)C(=O)O` (stereo not given), the IC50 in assay [2] and in assay [3] was over 10 µM in each case. Besides, the Activity in assay [4] amounted to 59%.
Regarding `Cc1cccc(Nc2cc(Cl)nc(SC(C)C(=O)O)n2)c1C` (stereo not given), the IC50 in assay [2] and in assay [3] was over 10 µM in each case. For the same compound, the outcome in assay [4] was inactive.
For the compound `CCCCCCC(Sc1nc(Cl)cc(NCc2ccc3ncccc3c2)n1)C(=O)O` (stereo not given), the IC50 in assay [2] and in assay [3] was over 10 µM each time. Further, the Activity in assay [4] turned out to be 85.7%.
`CCCCCCC(Sc1nc(Cl)cc(NCc2ccc(-c3ccccc3)cc2)n1)C(=O)OCC` (stereo not given) registered an Activity in assay [1] of 80.2%. Besides, the 50% inhibitory concentration (IC50) in assay [2] and in assay [3] was over 10 µM each time. The outcome in assay [4] was inactive.
With `CCCCCCC(Sc1nc(Cl)cc(Nc2cccc(C)c2C)n1)C(=O)OCC` (stereo not given), the IC50 in assay [2] and in assay [3] was over 10 µM in each case. Besides, the outcome in assay [4] was inactive.
As for `CCCCCC[C@H](Sc1nc(Cl)cc(Nc2ccc(-c3ccc(C#N)cc3)cc2)n1)C(=O)O`, the Activity in assay [1] is 2.8%; in assay [4] it was 23%. Moreover, the IC50 in assay [2] was over 10 µM; in assay [3], over 10 µM; in assay [8], 1.5 µM.
Consider `CCCCC(Sc1nc(Cl)cc(Nc2cccc(C)c2C)n1)C(=O)O` (stereo not given), for which the IC50 in assay [2] and in assay [3] was over 10 µM throughout. For the same compound, the result in assay [4] was inactive.
Consider `CCCCCCC(Sc1nc(Cl)cc(NCCOc2ccccc2)n1)C(=O)O` (stereo not given), for which the Activity is 28% in assay [1] and 79.9% in assay [4]. The IC50 in assay [2] and in assay [3] was over 10 µM throughout.
As to `Cc1cccc(Nc2cc(Cl)nc(SC(C)(C)C(=O)O)n2)c1C`, the IC50 in assay [2] and in assay [3] was over 10 µM throughout. Besides, the Activity in assay [4] amounted to 83.8%.
Turning to `CCCCC(Sc1nc(OCCc2ccccc2)cc(OCCc2ccccc2)n1)C(=O)O` (stereo not given), the figures for the Activity in assay [1] and in assay [4] were 2.7% and 43.1%, respectively. The IC50 in assay [2] and in assay [3] was over 10 µM each time.
With `CCCCC(Sc1nc(OCCc2ccccc2)cc(OCCc2ccccc2)n1)C(=O)OCC` (stereo not given), the Activity in assay [1] stood at 80.1%. For the same compound, the IC50 in assay [2] and in assay [3] was over 10 µM each time. In addition, the result in assay [4] was inactive.
On to `CCCCCCC(Sc1nc(Cl)cc(NCCOc2ccccc2)n1)C(=O)OCC` (stereo not given), for which the Activity was 37.1% in assay [1] and 80.7% in assay [4]. The IC50 in assay [2] and in assay [3] was over 10 µM throughout.
`Cc1cccc(Nc2cc(Cl)nc(SC(C(=O)O)c3ccccc3)n2)c1C` (stereo not given): the IC50 in assay [2] and in assay [3] was over 10 µM each time. For the same compound, in assay [4], the Activity is 74.6%.
With `Cc1cccc(Nc2cc(Cl)nc(SCC(=O)O)n2)c1C` [PIRINIXIC ACID], the IC50 in assay [2] and in assay [3] was over 10 µM each time. The outcome in assay [4] was inactive.
For `CCCCCCC(Sc1nc(Cl)cc(Nc2cccc(C)c2C)n1)C(=O)O` (stereo not given), the Activity is 62% in assay [5], 75.2% in assay [6] and 31.9% in assay [4]. Moreover, the IC50 in assay [2] is over 10 µM; in assay [3], over 10 µM; in assay [8], 6.5 µM.
